pEC50: −log10 of the molar value.
Experiments:
[1] = Cytotoxicity against human H9 cells assessed as reduction in cell viability after 7 days by MTT assay; type: cell-based
Summary of the method: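 MTT viability assay. H9 at 4×10^4 cells/well or PHA-stimulated PBMCs at 5×10^5 cells/well were incubated with serially diluted compound at 37 °C, 5% CO2 for seven days before MTT read-out. CC50 was calculated; mean ± standard deviation of three separate experiments.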

[2] = Therapeutic index, ratio of CC50 for human H9 cells to EC50 for HIV1 subtype B NL4-3 infected in human H9 cells
Summary of the method: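 Ratio of CC50 to EC50, both measured in H9 cells: MTT cytotoxicity over seven days, and p24 ELISA after 7 days of NL4-3 infection at MOI 0.03.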

[3] = tested on: Human immunodeficiency virus 1; test: Antiviral activity against HIV1 subtype B NL4-3 infected in human H9 cells assessed as reduction in p24 level after 7 days by ELISA; type: functional, cell-based; conditions: Human immunodeficiency virus 1, subtype B NL4-3, H9, 168 h
Summary of the method: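 H9 cells infected with NL4-3 at MOI 0.03 for 2 h, washed three times, then seeded at 4×10^4 cells/well with serially diluted compound. Incubated 7 days; supernatant p24 measured by in-house ELISA and EC50 calculated. Three separate experiments, mean ± standard deviation.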

| Compound | CC50 at 168 h [1] [µM] | Ratio CC50/EC50 [2] | pEC50 [3] |
| --- | --- | --- | --- |
| COc1ccccc1NC(=O)c1cc(N(C)C)ccc1Sc1ccc([N+](=O)[O-])cc1 | 182 | 0.781 | 3.63 |
| COc1ccccc1NC(=O)c1c(Sc2ccc([N+](=O)[O-])cc2)cccc1[N+](=O)[O-] |  |  | 3.63 |
| COc1ccccc1NC(=O)c1cscc1Sc1ccc([N+](=O)[O-])cc1 | 518 | 10.1 | 4.29 |
| COc1ccccc1NC(=O)c1c(NCCN)cccc1Sc1ccc([N+](=O)[O-])cc1 |  |  | 4.34 |
| COc1ccccc1NC(=O)c1cc(NC(C)=O)ccc1Sc1ccc([N+](=O)[O-])cc1 | 171 | 0.374 | 3.34 |
| COc1ccccc1NC(=O)c1c(NS(=O)(=O)c2ccc(C)cc2)cccc1Sc1ccc([N+](=O)[O-])cc1 | 364 | 11.9 | 4.51 |
| COc1ccccc1NC(=O)c1c(N)cccc1[S+]([O-])c1ccc([N+](=O)[O-])cc1 (stereo not given) | 335 | 31.9 | 4.98 |
| COc1ccccc1NC(=O)c1c(NCCO)cccc1Sc1ccc([N+](=O)[O-])cc1 | 265 | 6.08 | 4.36 |
| CNc1ccc(Sc2ccc([N+](=O)[O-])cc2)c(C(=O)Nc2ccccc2OC)c1 | 302 | 1.26 | 3.62 |
| COc1ccccc1NC(=O)c1cc(F)ccc1Sc1ccc([N+](=O)[O-])cc1 | 502 | 2.02 | 3.60 |
| CNc1cccc(S(=O)(=O)c2ccc([N+](=O)[O-])cc2)c1C(=O)Nc1ccccc1OC | 200 |  | 3.56 |
| COc1ccccc1NC(=O)c1c(NS(=O)(=O)c2ccccc2)cccc1Sc1ccc([N+](=O)[O-])cc1 |  |  | 3.73 |
| COc1ccccc1NC(=O)c1c(NS(=O)(=O)c2ccc(C)cc2)cccc1S(=O)(=O)c1ccc([N+](=O)[O-])cc1 |  |  | 3.76 |
| COc1ccccc1NC(=O)c1cc(C(F)(F)F)ccc1Sc1ccc([N+](=O)[O-])cc1 |  |  | 3.65 |
| COc1ccccc1NC(=O)c1c(Sc2ccc([N+](=O)[O-])cc2)cccc1N1CCNCC1 | 30.6 | 3.71 | 5.08 |
| COc1ccccc1NC(=O)c1c(Sc2ccc([N+](=O)[O-])cc2)cccc1N1CCOCC1 |  |  | 3.62 |
| COc1ccccc1NC(=O)c1cccnc1Sc1ccc([N+](=O)[O-])cc1 | 525 | 3.57 | 3.83 |
| COc1ccccc1NC(=O)c1c(NCCN)cccc1S(=O)(=O)c1ccc([N+](=O)[O-])cc1 | 211 | 0.986 | 3.67 |
| COc1ccccc1NC(=O)c1c(NCCO)cccc1S(=O)(=O)c1ccc([N+](=O)[O-])cc1 | 154 | 0.713 | 3.67 |
| COc1ccccc1NC(=O)c1c(NCC(N)=O)cccc1Sc1ccc([N+](=O)[O-])cc1 | 35.5 | 0.849 | 4.38 |
| COc1ccccc1NC(=O)c1cc(Cl)ccc1Sc1ccc([N+](=O)[O-])cc1 | 483 | 26.4 | 4.74 |
| COc1ccccc1NC(=O)c1c(NS(=O)(=O)c2ccccc2)cccc1S(=O)(=O)c1ccc([N+](=O)[O-])cc1 |  |  | 3.75 |
| COc1ccccc1C(=O)Nc1nc(Cl)ncc1Sc1ccc([N+](=O)[O-])cc1 | 480 | 8.78 | 4.26 |
| COc1ccccc1NC(=O)c1c(N)cccc1Oc1ccc([N+](=O)[O-])cc1 | 202 | 2.14 | 4.02 |
| COc1ccccc1NC(=O)c1c(NCCBr)cccc1Sc1ccc([N+](=O)[O-])cc1 |  |  | 3.66 |
| COc1ccccc1NC(=O)c1cc([N+](=O)[O-])ccc1Sc1ccc([N+](=O)[O-])cc1 |  |  | 3.63 |
| COc1ccccc1NC(=O)c1cc(N)ccc1Sc1ccc([N+](=O)[O-])cc1 |  |  | 5.18 |

From ChEMBL document CHEMBL4007447, “Synthesis, biological evaluation and molecular docking study of N-(2-methoxyphenyl)-6-((4-nitrophenyl)sulfonyl)benzamide derivatives as potent HIV-1 Vif antagonists” (Eur J Med Chem, 2017)
